CHRM5 PAM = CHRM5 positive allosteric modulation; P08912; CHO-K1 hM5, Fluo-8 calcium, ACh EC20 PAM; 0% = ACh EC20, 100% = ACh EC100; activation, % at 3 µM; 360,000 tested, 0.3% active; AID 624038;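 active means activation above the run cutoff, the mean activation of all test compounds plus 3 SD, cut at about 18% in these data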
Target sequence (P08912 whole entry, looked up): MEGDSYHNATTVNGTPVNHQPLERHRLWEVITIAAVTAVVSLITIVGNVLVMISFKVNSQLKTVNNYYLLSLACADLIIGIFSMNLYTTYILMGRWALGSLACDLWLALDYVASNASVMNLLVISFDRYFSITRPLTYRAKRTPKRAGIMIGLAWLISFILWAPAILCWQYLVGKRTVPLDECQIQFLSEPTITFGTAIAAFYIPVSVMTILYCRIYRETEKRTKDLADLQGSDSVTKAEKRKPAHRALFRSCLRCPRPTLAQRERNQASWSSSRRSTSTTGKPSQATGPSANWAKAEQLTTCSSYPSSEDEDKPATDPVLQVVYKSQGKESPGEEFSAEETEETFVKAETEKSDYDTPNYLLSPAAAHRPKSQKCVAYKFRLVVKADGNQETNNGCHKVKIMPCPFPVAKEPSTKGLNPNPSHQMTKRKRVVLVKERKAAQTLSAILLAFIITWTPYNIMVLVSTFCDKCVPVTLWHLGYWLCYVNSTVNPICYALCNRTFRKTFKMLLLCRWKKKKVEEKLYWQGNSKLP
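Assay system – human M5 receptor in CHO-K1 cells · Read-out – % activation, ACh-normalized · Technique – Fluo-8 calcium fluorescence · Dosing – single-point, 3 µM nominal · Incubation – Fluo-8 loading 80 min at 37 °C plus 30 min room temperature · Repeats – singlicate, one well per test compound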
CHRM4 PAM = positive allosteric modulators of human muscarinic M4 receptor. CHO-K1 hM4/Gqi5, Fluo-8 calcium fluorescence, ACh EC20; 0% = ACh EC20, 100% = maximal ACh. 360,000 tested, 0.4% active. P08173. activation, % at 3 µM;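 active means activation above its plate's cutoff, the mean activation of sample wells plus 3 SD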
CHRM5 antagonist = blocks acetylcholine activation of human M5 receptor | inhibition, % at 3 µM | CHO-hM5 cells, Fluo-8 calcium fluorescence, ACh EC80 | P08912 | 360,000 tested, 0.59% active;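 active means inhibition above a per-plate cutoff, the mean of that plate's test compounds plus 3 SD, cut at about 27% in these data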
M4 ag = agonists of human muscarinic M4 receptor (CHRM4). 360,000 tested, 0.14% active. P08173. activation, % at 3 µM. AID 624127. CHO-K1 hM4/Gqi5, Fluo-8 calcium fluorescence; vehicle 0%, full acetylcholine response 100%;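 active means activation above the run mean over all test wells plus 3 SD, cut at about 32% in these data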;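 further: peak over basal fluorescence ratio per well then scaled between controls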
CHRM4 antagonist = CHRM4 antagonism in calcium assay. 360,000 tested, 0.73% active. CHO-hM4 cells, ACh EC80, Fluo-8 calcium fluorescence. P08173. inhibition, % at 3 µM;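 active means inhibition above its plate's cutoff, the mean inhibition of sample wells plus 3 SD, cut at about 27% in these data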
CHRM5 agonist = agonists of human muscarinic M5 receptor (CHRM5). CHO-K1 hM5 cells, Fluo-8 calcium fluorescence; 0% DMSO wells, 100% maximal acetylcholine response. activation, % at 3 µM. 360,000 tested, 0.19% active. AID 624037;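 active means activation above the run's mean over test compounds plus 3 SD, cut at about 23% in these data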;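 further: signal is peak over basal fluorescence ratio across the kinetic read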
Each line names hits and unclear results; the compound was inactive in the other large screens. Hits are enriched below; roughly 1.8% of the tested compounds scored in any of these assays.

CCOc1ccc(NC(=O)CN(C)C(=O)CCCOc2ccc(Cl)c(C)c2)cc1OCC	none
CN1CC(=O)N(CC(=O)Nc2ccc(F)cc2)c2ccccc2C1=O	CHRM5 PAM 40
Nc1nc(-c2ccc3c(c2)OCCO3)c(CC(=O)O)s1	none
CCOC(=O)CNC1CC(=O)N(c2ccc(Br)cc2)C1=O (centres undefined)	CHRM5 PAM 21.2
O=[N+]([O-])c1ccc(S(=O)(=O)Nc2ccc(-c3ccccc3)cc2)cc1	none
CCN(CC)CC#CC(O)(c1ccccc1)c1ccccc1	CHRM5 antagonist 98, CHRM4 antagonist 88
Cc1oc2c(CN3CCCC3)c(O)ccc2c(=O)c1-c1ccc(Cl)cc1	CHRM4 antagonist 70
O=C(NCc1ccco1)c1ccc2sc([C@H]3C[C@H](O)[C@@H](CO)O3)nc2c1	none
COc1ccc(C2=Nn3c(nnc3-c3ccc(OC)cc3)SC2)cc1	CHRM4 antagonist 28
Cc1cc(NC(=O)CSc2ncc(C(=O)O)n2-c2ccc(F)cc2)no1	none
Cc1ccccc1CS(=O)(=O)c1nnc([C@H](Cc2ccccc2)NC(=O)OC(C)(C)C)o1	CHRM4 antagonist 79
COC(=O)c1cc(C(=O)c2cccc(Cl)c2Cl)cn1C	none
COc1cccc(-c2nc(-c3cccc(C)c3)nc3cc(Cl)ccc23)c1	none
NCCCCCc1nnc(SCc2cccc(Cl)c2)o1	CHRM5 antagonist 80, CHRM4 antagonist 85
CC(C)Cc1ccc(C(=O)NCCOc2ccccc2)o1	none
CCCCn1nnnc1C(c1ccnc2ccccc12)N1CCN(C/C=C/c2ccccc2)CC1 (centres undefined)	CHRM5 antagonist 37
COc1cccc(CN2CCNC(=O)C2CC(=O)N(C)CC2CCOCC2)c1OC (centres undefined)	none
CCS(=O)(=O)N1CCC(NC(C)=O)(c2ccccc2)CC1	none
CCOc1cc(C)c(S(=O)(=O)Nc2ccc3cn[nH]c3c2)cc1C	CHRM5 antagonist 29.5
CC(C)OCCCNC(=O)c1cn(C)c2ccc(S(=O)(=O)N3CCCC3)cc2c1=O	none
CN(C)CCN(CC1CCCN(Cc2ccccc2F)C1)C(=O)c1ccc(Cl)cc1 (centres undefined)	none
c1ccc(CCCN2CCOCC2)cc1	CHRM4 PAM 17
CCCCNc1c(-c2ccc(OC)c(SC(C)CC)c2)nc2cnccn12 (centres undefined)	none
Brc1ccc(CN2CCN(c3ccccn3)CC2)s1	CHRM4 PAM 28.8
O=C(Nc1ccccc1)Nc1cccc(C(F)(F)F)c1	CHRM5 antagonist 39.7
Cc1ccccc1C(=O)OC1CCN(C)CC1	none
Cc1ccc(CNC(=O)C(NS(=O)(=O)c2cccc3nsnc23)C(C)C)cc1 (centres undefined)	CHRM5 antagonist 30
S=C(NCc1ccc(Cl)cc1Cl)NC1CCCCC1	none
CCCCc1ccc(N/C(N)=N/c2nc(C)cc(C)n2)cc1	CHRM5 antagonist 77, M4 ag 114, CHRM4 antagonist 87, CHRM5 agonist 51
Cc1oc2c(CN3CCOCC3)c(O)ccc2c(=O)c1-c1ccc(Br)cc1	CHRM4 antagonist 38
CC1CCCC(C)N1C(=O)COC(=O)c1cc(=O)[nH]c2ccccc12 (centres undefined)	none
COC(=O)[C@]12CCCCC=C1N(Cc1ccc(Cl)cc1Cl)C(=O)[C@H](CC(=O)NCCCCc1ccccc1)C2	none
CCc1ccc(CN2CCC(Oc3ccc(C(=O)N4CCCC4)cc3)CC2)cc1	CHRM4 antagonist 36.4
CCN1CCN(CNC(=O)c2cnccn2)CC1	CHRM5 PAM 20.7
CCOc1cc(-c2nc3ccccc3s2)ccc1O	CHRM4 antagonist 31
O=S(=O)(NCC(c1ccccc1)N1CCNCC1)c1ccc(Cl)cc1 (centres undefined)	none
COc1ccccc1N1CCN(C(=O)c2oc3ccccc3c2C)CC1	none
O=C(NCc1ccc2c3c(cccc13)C(=O)N2)c1cccs1	none
CCCCOC(=O)Nc1ccc2c(C)cc(=O)oc2c1	CHRM4 PAM 30
O=C(O)c1ccc(Cl)c(S(=O)(=O)N(Cc2ccccc2)c2ccccc2)c1	none
Cc1ccc(Oc2ncccc2C(=O)NCC(=O)O)cc1	CHRM5 PAM 21
CCN(CC)CCN(Cc1cc2cccc(C)c2[nH]c1=O)C(=S)Nc1ccccc1	CHRM5 antagonist 58.0, CHRM5 agonist 62.8
COc1ccc(CN2C(=O)c3ccccc3C2c2nnnn2-c2c(C)cccc2C)cc1OC (centres undefined)	none
CCO[C@H]1C[C@@H](c2ccc(CC)cc2)N(S(=O)(=O)c2ccc(C)cc2)C2CC(c3ccc(CC)cc3)N(S(=O)(=O)c3ccc(C)cc3)CC21 (some centres undefined)	none
COc1cc(NC(=O)CSc2nnc(-c3ccncc3)o2)cc(OC)c1OC	none
COc1cccc(NC(=O)c2cc(Cl)nnc2Cl)c1	CHRM4 PAM 23.9
O=C(O)c1ccc(N/N=C/C=C/c2ccc([N+](=O)[O-])o2)cc1	CHRM5 antagonist 28, M4 ag 74, CHRM5 agonist 36
O=C(CCCc1ccccc1)c1ccc2c(c1)OCCO2	CHRM4 PAM 31.0
C(=N\n1cnnc1)/c1ccc(OCc2ccccc2)cc1	none
CC(C)=C(C#N)c1nc2ccccc2s1	CHRM5 antagonist 27
CC(=O)Nc1ccccc1NC(=O)C/C(C)=N/NC(=O)c1ccc([N+](=O)[O-])c(Cl)c1	CHRM4 PAM 23.7
Cc1cc2cc(CNC(=S)NC3CCCCC3)ccc2[nH]1	none
COc1ccc(C2=CC(=O)CC(c3ccc(OC)cc3)C2)cc1 (centres undefined)	CHRM5 antagonist 29
N#CCCn1cc(/C=N/O)c(-c2cccc([N+](=O)[O-])c2)n1	CHRM5 antagonist 46.8
CC(=O)c1ccccn1	none
COC(=O)c1ccc(/C(O)=C(\C#N)c2nc3ccccc3s2)cc1	none
COc1ccc(Cl)cc1C(=O)Nc1ccc(OCC(=O)N2CCOCC2)cc1	CHRM5 PAM 18
O=C(NC(=S)N1CCCC1)c1ccc(Cl)cc1	none
O=[N+]([O-])c1cc([N+](=O)[O-])c(Oc2cccnc2Br)cc1NN1CCCCC1	none
